B1: tRNA (parent)
chain: GUUCCGUUGGCGUAAUGGUAACGCGUCUCCCUCCUAAGGAGAAGACUGCGGGUUCGAGUCCCGUACGGAACG

Fewer inactive variants are shown than the library holds.

The variants in the series derive from B1. As to the kind of experiment: yeast fitness relative to wild type (ratio to wild type); higher = fitter; tRNA-Arg(CCU), competitive growth, 37 C, YPD. The essentials:
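Gene amplicons from the start population and from each of six end populations were read by 100-nucleotide paired-end sequencing. Those end populations came from pooled Saccharomyces cerevisiae strains carrying tRNA-Arg(CCU) gene variants at the native locus, competed in YPD at 37°C for 24 hours. Fitness relative to wild type was worked out from changes in genotype frequencies. Genotypes needed ≥ 100 starting reads, and estimates < 0.5 were set to 0.5.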
For U16G G67U, the yeast fitness was 0.774.

As to G17A C61G G68A, the yeast fitness was ≤ 0.5.

For the variant G17A C22G C27A A45U G56C G63C G67C, the yeast fitness was ≤ 0.5.

As for G17A C22U C27A C30G C66G, the yeast fitness is ≤ 0.5.

Regarding G17A G18A, the yeast fitness turned out to be 0.65.

G17A G18C: the yeast fitness is 0.63.

In the case of G17C A20C C34A U47A A57U, the yeast fitness is ≤ 0.5.

Regarding G17C C55U, the yeast fitness turned out to be 0.598.

For the variant G17C C55G, the yeast fitness turned out to be 0.616.

As to G17C C55A, the yeast fitness was ≤ 0.5.

Consider G17C C24G G63C, for which the yeast fitness was ≤ 0.5.

Take G17A A21C: the yeast fitness stood at 0.67.

For the variant G18A A36U C61A, the yeast fitness is ≤ 0.5.

As for G17A C55G, the yeast fitness was ≤ 0.5.

For the variant G17A C55A, the yeast fitness was 0.547.

Take G17C A37G A40C: the yeast fitness worked out at 0.619.

As for G18A A20U C22U U28A C33U G44C, the yeast fitness was determined as 0.524.

Take G17C G39C G63A: the yeast fitness is ≤ 0.5.

For G17A C22U U28C U54G A57C, the yeast fitness is ≤ 0.5.

As for G17A U54A A70G, the yeast fitness was ≤ 0.5.

Take G17C C22A U28C A40G A45C C66G A69U: the yeast fitness is ≤ 0.5.

For the variant G17C U32C A42U, the yeast fitness was 0.559.

On to G17C U26C C46U A65U, for which the yeast fitness stood at 0.558.

As for G17C A37G C55U, the yeast fitness is ≤ 0.5.

Regarding G17C U19A C49G, the yeast fitness came out at 0.517.

For G17A G58A, the yeast fitness was 0.794.

On to G17A A65U, for which the yeast fitness was 0.805.

On to G17A G56C G58C G63A, for which the yeast fitness is ≤ 0.5.

Take G17A C33G C66U: the yeast fitness was ≤ 0.5.

Regarding G17C C22G C30U G41C C46U, the yeast fitness came to 0.708.

Regarding G17C C31A C60A A65U, the yeast fitness was 0.532.

For the variant G17C C33G U59G A69U, the yeast fitness was found to be 0.665.

For the variant G17C C62U A65C, the yeast fitness is 0.593.

In the case of G18A A21C C30U C34A, the yeast fitness was ≤ 0.5.

On to G17C U26G G39C A40U, for which the yeast fitness was ≤ 0.5.

As for G17A C31U, the yeast fitness is 0.74.

As to G17C C24A U47A, the yeast fitness was ≤ 0.5.

Turning to G17C U19C A40G U47G, the yeast fitness is ≤ 0.5.

In the case of G17C U19A C24G U26A C34U, the yeast fitness was ≤ 0.5.

With G17A C27G C61U, the yeast fitness was ≤ 0.5.

On to G17A G41C A43G G58C, for which the yeast fitness was ≤ 0.5.

As for G17C C33U A37C, the yeast fitness is ≤ 0.5.

For G17C G18C, the yeast fitness amounted to 0.576.

Consider G18A A20U A42G, for which the yeast fitness was ≤ 0.5.

As to G17A C22U U28C A65U, the yeast fitness is ≤ 0.5.

Regarding G17U U19G A37G C66U A69U, the yeast fitness was determined as 0.561.

Turning to G17C A57G, the yeast fitness turned out to be 0.68.

As for G17C C27U C61A, the yeast fitness is 0.537.

As to G17C G25C U26A C29G A36U G39A C46U C55U, the yeast fitness was ≤ 0.5.

Turning to G17C A37C A40C C61U G68A, the yeast fitness was ≤ 0.5.

G17C G58C: the yeast fitness stood at 0.528.

With G17C C29G A37C U64C, the yeast fitness amounted to 0.771.

G17A C29G U59G C61G C62U: the yeast fitness is ≤ 0.5.

Consider G17C G56C A57G G68U, for which the yeast fitness worked out at 0.571.

G17A G41A: the yeast fitness was 0.665.

G17A C22A C31A C33A C49A: the yeast fitness was found to be 0.573.

Consider G17C G39A G52A, for which the yeast fitness was ≤ 0.5.

Turning to G17C C29A A57U, the yeast fitness is ≤ 0.5.

In the case of G17C G39C, the yeast fitness was 0.59.

Consider G17A C66A, for which the yeast fitness was found to be 0.647.

Regarding G17C C22G U26C U47A C66G, the yeast fitness is ≤ 0.5.

G17C U47G C66U G67A A69U: the yeast fitness was ≤ 0.5.

Turning to G17A C29U, the yeast fitness amounted to 0.832.

G17A G39C G56C: the yeast fitness was ≤ 0.5.

G17A C22U A45G C46U A69U: the yeast fitness is 0.603.

Turning to G17C U53G A70U, the yeast fitness was found to be 0.564.

In the case of G17C C30G C49U A57C C61G, the yeast fitness was ≤ 0.5.

On to G17C C24A A45C, for which the yeast fitness turned out to be 0.508.

Regarding G18A A20U C49G U54A G68U A69U, the yeast fitness was ≤ 0.5.

Turning to G17A C22U U59A, the yeast fitness was ≤ 0.5.

For G17A C24U C29G, the yeast fitness amounted to 0.533.

With G18A A20G U26G G50C G63C, the yeast fitness is ≤ 0.5.

As to G17C C27U C34U A42U, the yeast fitness was ≤ 0.5.

With G17A C29G U47A G51A, the yeast fitness is ≤ 0.5.

With G17A G50C, the yeast fitness was determined as 0.647.

As to G17A C29U U35G A37C G38C A65C, the yeast fitness was ≤ 0.5.

Regarding G17A U26C, the yeast fitness was found to be 0.784.

For the variant G18A A20C C34U A36U G39C, the yeast fitness was found to be 0.539.

As to G17A C22A A45C G67C, the yeast fitness was ≤ 0.5.

On to G17U C24U, for which the yeast fitness came out at 0.84.

For the variant G18A A20G A69U, the yeast fitness came out at 0.542.

Turning to G17C G23C A43U C49A C66U A70U, the yeast fitness was determined as 0.603.

With G17C G51C C66U, the yeast fitness is ≤ 0.5.

For the variant G18A A20U C29G A37U, the yeast fitness came to 0.563.

As for G17A A20G A36C A37C U53G A70C, the yeast fitness is ≤ 0.5.

For G17A U19A G23A C31U C34A G48C C62U, the yeast fitness was ≤ 0.5.

On to G17C C27G C29A, for which the yeast fitness was ≤ 0.5.

As for G17A C30U A42C, the yeast fitness was ≤ 0.5.

G17A C24A C49U: the yeast fitness is ≤ 0.5.

Regarding G17C A20U G52C, the yeast fitness is ≤ 0.5.

Take G17C C22A C31G C55G A70U: the yeast fitness was 0.527.

Regarding G17C G56A, the yeast fitness was 0.709.

For G17C G56C, the yeast fitness came out at 0.633.

For the variant G17A A45U G52A, the yeast fitness was ≤ 0.5.

In the case of G17C G51A A65C, the yeast fitness is ≤ 0.5.

Turning to G17A C31U G52A, the yeast fitness is ≤ 0.5.

Take G17C G18C C31G A42G: the yeast fitness is ≤ 0.5.

As to G17A A45U G52A A70U, the yeast fitness was 0.535.

For the variant G17A C33U A43U A57G G67U, the yeast fitness was ≤ 0.5.

Turning to G17C G18C A20G C30A G50A A69C, the yeast fitness was ≤ 0.5.

With G17C G41A G56C, the yeast fitness came out at 0.619.

For the variant G17A C31U A42C, the yeast fitness was found to be 0.582.

Take G17A C24G C33G C60U: the yeast fitness is ≤ 0.5.

In the case of G17C C49U G63C, the yeast fitness was ≤ 0.5.

For G17C C22A U32C, the yeast fitness was 0.553.

In the case of G17C A69U, the yeast fitness amounted to 0.624.

On to G17C A69C, for which the yeast fitness was found to be 0.658.

In the case of G17C C24A U47A C66U A69U, the yeast fitness is ≤ 0.5.

As for G17A A20C G25A C66A G68C, the yeast fitness is ≤ 0.5.

In the case of G17A C30G A45G A65U, the yeast fitness is ≤ 0.5.

Take G17A A43G A45G C62G: the yeast fitness was ≤ 0.5.

With G17A G23C C33G C46A C66A, the yeast fitness was ≤ 0.5.

For the variant G17A C22A G25A, the yeast fitness was determined as 0.501.

For G17C A45U A65C, the yeast fitness is ≤ 0.5.

Consider G17A A42G U64A, for which the yeast fitness stood at 0.58.

On to G17C C30G C60G G63A A65U C66U, for which the yeast fitness stood at 0.549.

Turning to G17A A40U G52A C60U G63C, the yeast fitness is ≤ 0.5.

For the variant G17C C29G A65C, the yeast fitness was determined as 0.629.

As to G17C C27U U53G, the yeast fitness was ≤ 0.5.

Take G17C A20C G52C: the yeast fitness was ≤ 0.5.

Take G17C C22G: the yeast fitness came to 0.619.

As to G17A C46U, the yeast fitness worked out at 0.878.

For G17A C46G, the yeast fitness worked out at 0.712.

Turning to U16G U47A U54A A57U U64A A69U, the yeast fitness stood at 0.678.

Regarding G17C G63C C66U, the yeast fitness was ≤ 0.5.

G17A A42G G50A: the yeast fitness was ≤ 0.5.

G17A U32C A40G A70G: the yeast fitness is ≤ 0.5.

On to G17A C31G G48A, for which the yeast fitness was ≤ 0.5.

In the case of G17A A37C G58A, the yeast fitness was determined as 0.551.

Take G17C A42C C61A: the yeast fitness is ≤ 0.5.

Regarding G17A U28C C46U G63A, the yeast fitness was ≤ 0.5.

As for U16G U32G C46U C49U, the yeast fitness was ≤ 0.5.

Turning to G17A A21C C29G A70U, the yeast fitness was ≤ 0.5.

Turning to G17C C24A, the yeast fitness amounted to 0.56.

As to G17C C24U, the yeast fitness came to 0.607.

Turning to G17A C61U C66U, the yeast fitness came to 0.599.

For G17C C22A C31G C55G G68A, the yeast fitness turned out to be 0.587.

Consider G17A C22U U28C U54G A57C C62U, for which the yeast fitness is 0.535.

On to G17A U28G A42G G68U, for which the yeast fitness is ≤ 0.5.

Regarding G17A C31U A70C, the yeast fitness was found to be 0.658.

As for G17A C34A G52U, the yeast fitness was ≤ 0.5.

In the case of G17C G25A U32A A43G A57U, the yeast fitness is 0.546.

Take G17C A37U A42U C49G G51A C61U: the yeast fitness is ≤ 0.5.

Turning to G17A A20G G41A, the yeast fitness came out at 0.593.

As for G17C C22G C30U G41C, the yeast fitness amounted to 0.612.

In the case of G17C C30G C55G A70G, the yeast fitness was ≤ 0.5.

Regarding G17C C24G U28A C30U, the yeast fitness worked out at 0.646.

As to G17A U32C A40G, the yeast fitness amounted to 0.573.

Take G17C A20U C33G A70U: the yeast fitness is ≤ 0.5.

As to G17A C30G C61G, the yeast fitness is ≤ 0.5.

In the case of G17A G25C A65C, the yeast fitness was 0.611.

Take G17A A40C: the yeast fitness came out at 0.668.

With G17A U26G C29G C62U A70G, the yeast fitness was ≤ 0.5.

In the case of G17A C31G G68A, the yeast fitness was ≤ 0.5.

On to G17C G51A G63C A69U, for which the yeast fitness was ≤ 0.5.

Regarding G17A C31A U32A, the yeast fitness is 0.62.

As for G17A A20G C34U C55G, the yeast fitness was ≤ 0.5.

Regarding G17C A20U C27U U53C, the yeast fitness amounted to 0.619.

For the variant G17A C22G C27A A36G, the yeast fitness was ≤ 0.5.

On to G17C A20G C46A C60U, for which the yeast fitness was ≤ 0.5.

Regarding G17C A42C, the yeast fitness was 0.618.

Consider G18A A20U A36U C62U, for which the yeast fitness was ≤ 0.5.

On to G17A C31U U54G, for which the yeast fitness is 0.639.

On to G17C C27U G67C, for which the yeast fitness was ≤ 0.5.

Take G17A U64C: the yeast fitness came to 0.878.

G17C A36G C66U A69C: the yeast fitness was determined as 0.803.

Regarding G17U U35C A37U A57C, the yeast fitness was ≤ 0.5.

Values taken from the RNAGym collection of RNA variant scans (doi:10.1126/science.aae0568).
